# Data: ChEMBL document CHEMBL4814057, “4-4-(Anilinomethyl)-3-[4-(trifluoromethyl)phenyl]-1H-pyrazol-1-ylbenzoic acid derivatives as potent anti-gram-positive bacterial agents” (Eur J Med Chem, 2021)
# Active and inactive are the calls of the source. No cut-off for these calls is given here.
# Legend:
# [1] = Toxicity in CD1 mouse assessed as effect on blood urea nitrogen level at 50 mg/kg, ip administered as single dose measured after 24 hrs; format: organism-based; conditions: in vivo
# Method in brief: (§1)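 Male CD-1 mice, 8 weeks, 32–37 g, n = 10 per dose. Single IP injection at 5, 20 or 50 mg/kg in 0.9% saline, filter-sterilized; saline vehicle group. Blood taken by cardiac puncture 24 h later. 14 plasma markers measured on a chemistry panel, reported as mean ± SE. Toxicity judged by significance versus controls, normal ranges, dose-dependence and consistency across organ markers.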
# Staphylococcus aureus [2] = test: Antimicrobial activity against methicillin-susceptible Staphylococcus aureus ATCC 25923 assessed as bacterial growth inhibitions by CLSI protocol based microdilution method; format: functional
# [3] = tested on: Staphylococcus epidermidis; test: Antimicrobial activity against methicillin-resistant Staphylococcus epidermidis ATCC 700296 assessed as bacterial growth inhibitions by CLSI protocol based microdilution method; format: functional
# Staphylococcus aureus [4] = test: Antibiofilm activity against Staphylococcus aureus ATCC 25923 assessed as destruction of biofilm formation at 2 times MIC after 24 hrs by crystal violet staining based assay relative to control; format: functional
# Method in brief: (§2)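 Overnight culture brought to 0.5 McFarland in PBS, diluted 1:100 in CAMHB with 1% glucose. Inhibition: cells plus compound (in DMSO) at 2x, 1x, 0.5xMIC, 24 h at 35 °C, triplicate. Destruction: 24 h biofilm grown without drug, washed, fresh medium with compound, further 24 h. Then washed, dried, 0.1% crystal violet, solubilized in 33% acetic acid, OD 620 nm. Controls are DMSO-only and broth-only wells.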
# Staphylococcus aureus [5] = test: Antibiofilm activity against Staphylococcus aureus ATCC 25923 assessed as destruction of biofilm formation at 1 times MIC after 24 hrs by crystal violet staining based assay relative to control; format: functional; method in brief: as §2
# Enterococcus faecalis [6] = test: Antibiofilm activity against Enterococcus faecalis ATCC 29212 assessed as inhibition of biofilm formation at 0.5 times MIC after 24 hrs by crystal violet staining based assay relative to control; format: functional; set-up: scale not given: the % may be the effect or the level left; method in brief: as §2
# Enterococcus faecalis [7] = test: Antibiofilm activity against Enterococcus faecalis ATCC 29212 assessed as destruction of biofilm formation at 1 times MIC after 24 hrs by crystal violet staining based assay relative to control; format: functional; method in brief: as §2
# Staphylococcus aureus [8] = test: Antibiofilm activity against Staphylococcus aureus UAMS-1 assessed as destruction catheter-associated biofilm formation measured after 48 hrs (reference value: 1.53 x 10^8); format: functional
# Method in brief: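 Plasma-coated catheters colonised for 24 h at 37 °C with gentle shaking, starting from ~1 × 10^7 CFU of MSSA UAMS-1 in biofilm medium (TSB plus glucose and NaCl). […] Medium renewed at 24 h. Catheters (n = 3) sonicated at 48 h and plated on TSA for CFU per catheter.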
# Staphylococcus aureus [9] = test: Antibacterial activity against methicillin resistant Staphylococcus aureus ATCC 700699 persisters assessed as reduction in viability at 4 times MIC measured within 4 hrs by colony counting method; format: functional; conditions: time hrs <=4
# Method in brief: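 Stationary-phase S. aureus from overnight CAMHB culture (35 °C, 200 rpm), washed thrice in PBS, diluted to ~5 × 10^8 CFU/ml. Incubated with antibiotic at 35 °C, 200 rpm. Aliquots taken at set times, washed, serially diluted in PBS, drop-plated (6 × 6) on TSA with 5% sheep blood. Colonies counted after 18–20 h at 35 °C. Triplicates.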
# [10] = Toxicity in CD1 mouse assessed as effect on glucose level at 50 mg/kg, ip administered as single dose measured after 24 hrs; format: organism-based; conditions: in vivo; method in brief: as §1
# Staphylococcus aureus [11] = test: Bactericidal activity against Staphylococcus aureus ATCC 33591 assessed as reduction bacterial growth at 4X MIC measured after 4 hrs by time-kill kinetic assay; format: functional
# Method in brief: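 Log-phase culture diluted to ~5 × 10^6 CFU/ml in warm CAMHB, exposed at 4xMIC, 35 °C. 20 µl samples every 2 h, 10-fold dilutions to 10^-5, 6 × 6 drop plating. CFU/ml counted after 18–24 h at 35 °C; triplicate.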
# Enterococcus faecium [12] = test: Antimicrobial activity against vancomycin-resistant Enterococcus faecium clinical isolate 1091720 by CLSI-based broth microdilution assay; format: functional
# Enterococcus faecium [13] = test: Antimicrobial activity against vancomycin-resistant Enterococcus faecium clinical isolate 1094112 by CLSI-based broth microdilution assay; format: functional
# [14] = Toxicity in CD1 mouse assessed as effect on sodium level at 50 mg/kg, ip administered as single dose measured after 24 hrs; format: organism-based; conditions: in vivo; method in brief: as §1
# [15] = Toxicity in CD1 mouse assessed as effect on pancreatic amylase level at 50 mg/kg, ip administered as single dose measured after 24 hrs; format: organism-based; conditions: in vivo; method in brief: as §1
# [16] = Toxicity in CD1 mouse assessed as effect on alkaline phosphatase level in blood at 50 mg/kg, ip administered as single dose measured after 24 hrs; format: organism-based; conditions: in vivo; method in brief: as §1
# [17] = Toxicity in CD1 mouse assessed as effect on phosphorus level at 50 mg/kg, ip administered as single dose measured after 24 hrs; format: organism-based; conditions: in vivo; method in brief: as §1
# [18] = Toxicity in CD1 mouse assessed as effect on total bilirubin level at 50 mg/kg, ip administered as single dose measured after 24 hrs; format: organism-based; conditions: in vivo; method in brief: as §1
# Staphylococcus aureus [19] = test: Inhibition of DNA synthesis in Staphylococcus aureus ATCC 29213 at 0.25 times MIC measured by liquid scintillation counter; format: functional
# Method in brief: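 Early-exponential cells in CAMHB added to drug (40x stock) in triplicate, with a no-drug control. After 30 min pre-incubation at room temperature, [3H]thymidine 3.0 µCi/tube (DNA) or [3H]uridine 0.5 µCi/tube (RNA) added for 30 min at room temperature. Stopped with cold TCA, precipitate filtered and washed, then scintillation counted.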
# Staphylococcus aureus [20] = test: Antimicrobial activity against Staphylococcus aureus ATCC 29213 assessed as inhibition of cell wall synthesis at 2 times MIC measured by liquid scintillation counter; format: functional
# Method in brief: (§3)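 Early-exponential cells resuspended in M9 minimal medium, drug (40x stock) in triplicate, 30 min pre-incubation at 37 °C. [14C]N-acetylglucosamine 0.4 µCi/reaction for 45 min at 37 °C. Stopped with 8% SDS, heated 95 °C 30 min, spotted on nitrocellulose, washed with 0.1% SDS, then scintillation counted.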
# Staphylococcus aureus [21] = test: Antimicrobial activity against Staphylococcus aureus ATCC 29213 assessed as inhibition of cell wall synthesis at 4 to 8 times MIC measured by liquid scintillation counter; format: functional; method in brief: as §3
# Staphylococcus aureus [22] = test: Inhibition of lipid synthesis in Staphylococcus aureus ATCC 29213 at 0.25 times MIC measured by liquid scintillation counter; format: functional
# Method in brief: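 Early-exponential cells in CAMHBII with drug in triplicate. Lipids extracted with chloroform/water, centrifuged, organic phase dried, then scintillation counted.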
# Staphylococcus aureus [23] = test: Antibacterial activity against vancomycin-intermediate susceptible Staphylococcus aureus ATCC 25923 assessed as bacterial growth inhibition by measuring fold increase in MIC between 14 passages by broth dilution method; format: functional
# Enterococcus faecalis [24] = test: Antibiofilm activity against Enterococcus faecalis ATCC 29212 assessed as inhibition of biofilm formation at 2 times MIC after 24 hrs by crystal violet staining based assay relative to control
# Enterococcus faecalis [25] = test: Antibiofilm activity against Enterococcus faecalis ATCC 29212 assessed as inhibition of biofilm formation at 0.5 times MIC after 24 hrs by crystal violet staining based assay relative to control
smiles,measurement,setting,value
O=C(O)c1ccc(-n2cc(CNc3cc(F)cc(C(F)(F)F)c3)c(-c3ccc(C(F)(F)F)cc3)n2)cc1,Activity,[1],Non-Toxic
same,MIC,Staphylococcus aureus [2],0.39 µg/mL
same,MIC,[3],1.56 µg/mL
same,Activity,Staphylococcus aureus [4],70%
same,Activity,Staphylococcus aureus [5],55%
same,Activity,Enterococcus faecalis [6],75%
same,Activity,Enterococcus faecalis [7],75%
same,Activity,Staphylococcus aureus [8],4.74 10^5CFU
same,Activity,Staphylococcus aureus [9],2 log10CFU/ml
same,Activity,[10],Non-Toxic
same,Activity,Staphylococcus aureus [11],3 log10CFU/ml
same,MIC,Enterococcus faecium [12],4 µg/mL
same,MIC,Enterococcus faecium [13],4 µg/mL
same,Activity,[14],Non-Toxic
same,Activity,[15],Non-Toxic
same,Activity,[16],Non-Toxic
same,Activity,[17],Non-Toxic
same,Activity,[18],Non-Toxic
same,inhibition (INH),Staphylococcus aureus [19],44%
same,inhibition (INH),Staphylococcus aureus [20],39.5%
same,inhibition (INH),Staphylococcus aureus [21],>80%
same,inhibition (INH),Staphylococcus aureus [22],20.7%
same,fold change (FC),Staphylococcus aureus [23],2
same,inhibition (INH),Enterococcus faecalis [24],90%
same,inhibition,Enterococcus faecalis [25],Active
